Results published in ChEMBL document CHEMBL4007469, “Design and synthesis of dalbergin analogues and evaluation of anti-osteoporotic activity” (Bioorg Med Chem Lett, 2017).
Activity calls are given as the source filed them. No cut-off for these calls is given here.

Key:
Mus musculus [1] = assay: Estrogenic effect in uterine of ovariectomized postmenopausal Balb/c mouse model assessed as total uterine area at 1 mg/kg, po qd via gavage for 6 weeks (reference value: 837.2 +/- 36.09 um2); assay type: ADME, organism-based; conditions: in vivo, 1008 h
Mus musculus [2] = assay: Anti-osteoporotic activity in ovariectomized postmenopausal Balb/c mouse model assessed as decrease in RANK mRNA expression at 1 mg/kg, po qd via gavage for 6 weeks by RT-PCR method; assay type: functional, organism-based
Summary of the method: (§1)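 Eight-week-old female Balb/c mice, ovariectomized and left 6 weeks for osteopenia to develop; groups sham+vehicle, OVx+vehicle, OVx+1.0 mg/kg/day, dosed once daily by oral gavage for 6 weeks in gum acacia/distilled water vehicle. Mice kept at 21°C, 12 h light/dark, chow and water ad libitum. Femoral bone mRNA or serum measured after sacrifice; mean ± SE versus OVx group.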

Mus musculus [3] = assay: Estrogenic effect in uterine of ovariectomized postmenopausal Balb/c mouse model assessed as luminal area at 1 mg/kg, po qd via gavage for 6 weeks (reference value: 57.5 +/- 1.19 um2); assay type: ADME, organism-based; conditions: in vivo, 1008 h
Mus musculus [4] = assay: In vivo induction of osteogenesis in Balb/c mouse assessed as increase in OCN mRNA level in calvaria at 1 mg/kg/day, sc over calvarial surface for 5 consecutive days by RT-PCR method relative to control; assay type: functional
Summary of the method: (§2)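 Three-week-old Balb/c mice (3 per group) injected subcutaneously over the calvarial surface daily for 5 consecutive days at 0.1, 0.5, 1 and 5 mg/kg/day. Calvaria fixed in 4% formaldehyde, paraffin-embedded, H&E-stained; tetracycline and calcein (20 mg/kg each, ip) given for MAR/BFR histomorphometry; calvarial mRNA by RT-PCR. Mean ± SE, three independent experiments, versus untreated.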

[5] = Induction of osteoblast differentiation in mouse calvarial cells assessed as increase in RunX2 mRNA expression at 1 pM after 24 hrs by qRT-PCR method relative to control; assay type: functional, Calvarial cell
Summary of the method: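 Mouse calvarial osteoblasts exposed to 1 pM for 24 h; BMP2, RunX2 and COL1 mRNA by quantitative PCR with GAPDH as internal control. Mean ± SE of three independent experiments versus untreated cells.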

Mus musculus [6] = assay: Anti-osteoporotic activity in ovariectomized postmenopausal Balb/c mouse model assessed as increase in ALP gene expression in femur bone at 1 mg/kg, po qd via gavage for 6 weeks by RT-PCR method; assay type: functional, organism-based; summary of the method: as §1
Mus musculus [7] = assay: Osteogenic activity in Balb/c mouse drill-hole fracture model assessed as trabecular number at 1 mg/kg, po qd via gavage for 21 days by micro-CT method (reference value: 2.194 +/- 0.265 /millimeter)
Mus musculus [8] = assay: Anti-osteoporotic activity in ovariectomized postmenopausal Balb/c mouse model assessed as vertebrae compressive strength by measuring stiffness at 1 mg/kg, po qd via gavage for 6 weeks by micro CT-scan analysis (reference value: 345.7 +/- 5.08 N/mm); assay type: functional
Summary of the method: (§3)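 Female Balb/c mice, 8 weeks old, ovariectomized, 6 weeks osteopenia development, then 1.0 mg/kg/day or gum acacia vehicle by oral gavage once daily for 6 weeks (sham, OVx and treated groups). Bones collected after sacrifice for micro-CT of trabecular microarchitecture (BV/TV, Tb.N, Tb.Th, Tb.Sp, SMI) and biomechanical testing of femur and vertebrae (energy, stiffness); mean ± SE versus OVx.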

Mus musculus [9] = assay: Anti-osteoporotic activity in ovariectomized postmenopausal Balb/c mouse model assessed as improvement in micro-artchitectural parameter in vertebrae by measuring structural model index at 1 mg/kg, po qd via gavage for 6 weeks by micro CT-scan analysis (reference value: 1.78 +/- 0.08); assay type: functional; summary of the method: as §3
Mus musculus [10] = assay: Anti-osteoporotic activity in ovariectomized postmenopausal Balb/c mouse model assessed as increase in COL1 gene expression in femur bone at 1 mg/kg, po qd via gavage for 6 weeks by RT-PCR method; assay type: functional, organism-based; summary of the method: as §1
Mus musculus [11] = assay: In vivo induction of osteogenesis in Balb/c mouse assessed as bone formation at 0.5 to 1 mg/kg/day, sc over calvarial surface for 5 consecutive days; assay type: functional, organism-based; summary of the method: as §2
Mus musculus [12] = assay: Estrogenic effect in uterine of ovariectomized postmenopausal Balb/c mouse model assessed as luminal epithelial height at 1 mg/kg, po qd via gavage for 6 weeks (reference value: 0.55 +/- 0.03 umeter); assay type: ADME, organism-based; conditions: in vivo, 1008 h
Mus musculus [13] = assay: Estrogenic effect in uterine of ovariectomized postmenopausal Balb/c mouse model assessed as uterine weight at 1 mg/kg, po qd via gavage for 6 weeks (reference value: 0.025 +/- 0.02 mg); assay type: ADME, organism-based; conditions: in vivo, 1008 h
Mus musculus [14] = assay: In vivo induction of osteogenesis in Balb/c mouse assessed as increase in ALP mRNA level in calvaria at 1 mg/kg/day, sc over calvarial surface for 5 consecutive days by RT-PCR method relative to control; assay type: functional; summary of the method: as §2

Activity (Mus musculus [1]): 958.6 um2 | Activity (Mus musculus [3]): 75.75 um2 | Activity (Mus musculus [12]): 0.66 um | Activity (Mus musculus [13]): 0.032 mg
Compound: COc1cc2oc(=O)cc(-c3ccccc3)c2cc1OCCCCCN1CCN(C)CC1
Activity (Mus musculus [2]): Active | fold change (FC) (Mus musculus [4]): 4 | fold change (FC) [5]: 2 | Activity (Mus musculus [6]): Active | Activity (Mus musculus [7]): 3.442 /millimeter | Activity (Mus musculus [8]): 381.35 N/mm | Activity_index (Mus musculus [9]): 1.07 | Activity (Mus musculus [10]): Active | Activity (Mus musculus [11]): Active | fold change (FC) (Mus musculus [14]): 5
